# Measurements as given in PMC3640342 (Pharmaceutical research, 2013).
# Values joined by “and” are separate entries in the source; they are usually repeats but may differ in a detail not shown here. Identical values can stand only once. Like-named read-outs stand apart in the source and are kept apart here.
# Columns and labels:
# [1] = cell-culture media with 10% FBS, 1 μM
# CYP3A4 = CYP3A4 (Homo sapiens, UniProt P08684); assay: CYP phenotyping in human liver microsomes, ketoconazole; conditions: NADPH + Ketoconazole
# mouse liver microsomes = assay: Hepatic microsomal stability, mouse; type: in vitro ADME; conditions: 1 μM
# Procedure, shortened: (§1)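 Liver microsomes from mouse, rat or human (~0.5 mg/mL final) were incubated at 37°C with test compound at 1 μM final (0.6% ACN, 0.01% DMSO) in PBS pH 7.4 ± 0.05% PS80, with 1 mM NADPH or PBS.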
# human plasma = conditions: human plasma, 1 μM
# [2] = Single-dose IV PK at 1 mg/kg; type: in vivo, FVB mice; conditions: IV 1 mg/kg, plasma
# Procedure, shortened: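 Female FVB mice (~25 g) received 1 mg/kg by tail-vein injection in 10% DMSO in PEG400/water (1:1), 10% DMSO, or 10% ethanol in PEG400/water (1:1). Two mice per time point were killed by CO2 at 5 min and 0.25, 0.5, 1, 2, 4 and 6 h, and heparinized plasma was collected. After protein precipitation, samples were assayed by LC/MS/MS, and parameters came from noncompartmental sparse-sampling analysis.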
# human liver microsomes [3] = assay: Hepatic microsomal stability, human; type: in vitro ADME; conditions: 1 μM
# Procedure, shortened: as §1
# human liver microsomes [4] = conditions: for Measured Conc.: 60 min
# CYP2C19 [5] = target: CYP2C19 (Homo sapiens, UniProt P33261); conditions: NADPH + N-3-B
# CYP2C19 [6] = conditions: NADPH + N-3-B
# CYP2D6 = CYP2D6 (Homo sapiens, UniProt P10635); assay: CYP phenotyping in human liver microsomes, quinidine; conditions: NADPH + Quinidine
# rat liver microsomes = assay: Hepatic microsomal stability, rat; type: in vitro ADME; conditions: 1 μM
# Procedure, shortened: as §1
# [7] = mouse brain homogenate, 1 μM, corrected for dilution
# CYP2C9 = CYP2C9 (Homo sapiens, UniProt P11712); assay: CYP phenotyping in human liver microsomes, sulfaphenazole; conditions: NADPH + Sulphaphenazol
# Media solubility = type: physicochemical; conditions: media used in the cell-based assays, 10% FBS
# [8] = Single-dose oral gavage PK at 10 mg/kg; type: in vivo, FVB mice; conditions: for AUClast / Cmax: mean ± SD, n = 2
# Procedure, shortened: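 Female FVB mice (~25 g) were dosed at 10 mg/kg by oral gavage in 20% propylene glycol, 5% ethanol, 5% labrosol and 70% PEG400. Two mice per time point were killed by CO2 at 0.25, 0.5, 1, 2, 4, 6 and 24 h. Heparinized plasma and brain (diluted five-fold in water, homogenized) were assayed by LC/MS/MS.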
# [9] = tested on: human, mouse, rat, and dog liver microsomes; conditions: 10 μM, LC/MS/MS
# [10] = Solubility at pH 2, pH 7.4 and in FaSSIF; type: physicochemical; conditions: pH 7.4 (phosphate) buffer, room temperature overnight
# CYP1A2 = target: T1, CYP1A2 (Homo sapiens, UniProt P05177); assay: CYP phenotyping in human liver microsomes, furafylline; conditions: NADPH + Furafylline
# T1 sequence (P05177 1-516): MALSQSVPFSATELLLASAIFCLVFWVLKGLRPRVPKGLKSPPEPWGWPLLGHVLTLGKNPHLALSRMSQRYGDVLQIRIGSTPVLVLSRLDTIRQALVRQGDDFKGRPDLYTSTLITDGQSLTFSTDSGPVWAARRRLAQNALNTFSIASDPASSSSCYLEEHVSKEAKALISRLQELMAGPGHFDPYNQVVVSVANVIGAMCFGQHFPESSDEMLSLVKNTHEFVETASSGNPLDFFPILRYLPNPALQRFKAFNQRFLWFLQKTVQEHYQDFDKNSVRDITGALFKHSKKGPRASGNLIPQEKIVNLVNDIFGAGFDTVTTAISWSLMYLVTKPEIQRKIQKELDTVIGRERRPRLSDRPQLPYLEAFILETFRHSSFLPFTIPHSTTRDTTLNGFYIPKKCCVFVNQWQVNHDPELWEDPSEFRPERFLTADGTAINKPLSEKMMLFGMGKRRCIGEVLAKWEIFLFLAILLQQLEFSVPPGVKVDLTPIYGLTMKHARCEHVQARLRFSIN
# [11] = tested on: PrP^Sc levels in ScN2a-cl3 cells; assay: cells; type: cell-based, mouse
# mouse plasma = conditions: 1 μM
# [12] = reversible incubation condition, 1 μM, 60 min
# [13] = irreversible incubation condition, maximum metabolism, NADPH/No Inhibitor
# [14] = reversible incubation condition, maximum metabolism, NADPH/No Inhibitor
# Sequence of CYP2C9 (P11712 whole entry): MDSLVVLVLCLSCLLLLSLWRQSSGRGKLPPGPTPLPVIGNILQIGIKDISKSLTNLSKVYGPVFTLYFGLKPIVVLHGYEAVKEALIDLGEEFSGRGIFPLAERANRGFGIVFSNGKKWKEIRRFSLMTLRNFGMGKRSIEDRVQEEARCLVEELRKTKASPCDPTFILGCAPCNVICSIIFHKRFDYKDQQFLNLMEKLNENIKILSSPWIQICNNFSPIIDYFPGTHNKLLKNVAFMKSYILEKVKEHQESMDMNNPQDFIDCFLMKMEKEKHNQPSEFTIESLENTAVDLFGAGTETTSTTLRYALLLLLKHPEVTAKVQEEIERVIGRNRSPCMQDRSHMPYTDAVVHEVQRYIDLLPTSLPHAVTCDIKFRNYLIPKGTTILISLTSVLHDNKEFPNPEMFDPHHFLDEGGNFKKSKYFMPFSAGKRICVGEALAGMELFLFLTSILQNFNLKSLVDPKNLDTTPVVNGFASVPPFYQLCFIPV
# Sequence of CYP2D6 (P10635 whole entry): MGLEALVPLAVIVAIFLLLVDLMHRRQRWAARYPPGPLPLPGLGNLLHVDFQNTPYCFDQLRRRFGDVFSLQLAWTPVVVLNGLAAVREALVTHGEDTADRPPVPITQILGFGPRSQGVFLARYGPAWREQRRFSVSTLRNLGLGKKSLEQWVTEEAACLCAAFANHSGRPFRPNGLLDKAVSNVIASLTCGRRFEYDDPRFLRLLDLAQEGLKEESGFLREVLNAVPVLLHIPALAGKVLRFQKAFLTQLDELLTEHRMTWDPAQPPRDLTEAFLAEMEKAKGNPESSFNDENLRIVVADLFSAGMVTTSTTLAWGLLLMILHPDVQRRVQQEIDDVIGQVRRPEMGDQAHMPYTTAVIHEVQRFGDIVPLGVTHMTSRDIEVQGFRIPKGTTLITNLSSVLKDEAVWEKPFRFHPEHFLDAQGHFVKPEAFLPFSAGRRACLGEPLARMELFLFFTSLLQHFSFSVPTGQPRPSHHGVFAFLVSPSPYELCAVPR
# Sequence of CYP3A4 (P08684 whole entry): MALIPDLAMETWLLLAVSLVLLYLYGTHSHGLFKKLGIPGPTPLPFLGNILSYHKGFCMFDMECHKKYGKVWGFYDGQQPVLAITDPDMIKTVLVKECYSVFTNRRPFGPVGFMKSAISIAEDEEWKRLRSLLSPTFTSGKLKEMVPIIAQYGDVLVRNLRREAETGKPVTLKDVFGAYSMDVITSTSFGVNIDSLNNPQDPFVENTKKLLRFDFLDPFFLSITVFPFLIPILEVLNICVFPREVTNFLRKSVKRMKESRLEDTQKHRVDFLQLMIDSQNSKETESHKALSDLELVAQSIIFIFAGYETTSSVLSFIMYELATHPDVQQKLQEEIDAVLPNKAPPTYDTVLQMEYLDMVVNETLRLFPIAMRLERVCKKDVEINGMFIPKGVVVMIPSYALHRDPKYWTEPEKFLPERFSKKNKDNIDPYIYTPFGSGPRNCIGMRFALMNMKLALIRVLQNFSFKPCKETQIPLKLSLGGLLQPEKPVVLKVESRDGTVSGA
# Sequence of CYP2C19 (Homo sapiens, UniProt P33261) (P33261 whole entry): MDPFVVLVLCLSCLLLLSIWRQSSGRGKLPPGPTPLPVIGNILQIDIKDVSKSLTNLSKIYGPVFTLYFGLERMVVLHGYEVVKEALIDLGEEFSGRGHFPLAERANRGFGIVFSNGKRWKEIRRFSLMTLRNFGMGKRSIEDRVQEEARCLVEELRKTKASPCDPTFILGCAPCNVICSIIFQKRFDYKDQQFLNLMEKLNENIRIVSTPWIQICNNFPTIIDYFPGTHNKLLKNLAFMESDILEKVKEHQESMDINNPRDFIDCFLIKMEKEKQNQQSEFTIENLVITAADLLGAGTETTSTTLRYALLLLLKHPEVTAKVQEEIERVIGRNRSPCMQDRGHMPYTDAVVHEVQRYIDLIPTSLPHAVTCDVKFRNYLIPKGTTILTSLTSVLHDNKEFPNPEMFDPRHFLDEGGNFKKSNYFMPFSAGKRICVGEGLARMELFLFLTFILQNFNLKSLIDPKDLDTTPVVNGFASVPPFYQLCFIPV
smiles,measurement,setting,value
Cc1ccc(Nc2nc(-c3ccc(-c4ccccc4)cc3)cs2)nc1 [IND24],Unbound (%),[1],26% and 25.7±4.93%
same,CYP? (involvement of CYP3A4),CYP3A4,Unlikely (unlikely for values <5)
same,Disappearance %,CYP3A4,15%
same,Disappearance % Δ,CYP3A4,0 (−15) %
same,Measured Conc.,CYP3A4; [12],0.557 µM
same,% remaining after a 60-min incubation,mouse liver microsomes,89%
same,t1/2,mouse liver microsomes; NADPH,> 1 h
same,Unbound (%),human plasma,4.9% and 4.91±1.03%
same,tmax,[2],4.98 min
same,CL,[2]; female FVB mice,15.3 mL/min/kg
same,Vss,[2]; female FVB mice,2.46 L/kg
same,AUClast,"[2]; mean ± SD, n = 2",2.78 ± 1.09 µM·h
same,Cmax,"[2]; mean ± SD, n = 2",2490 ± 2650 nM
same,t1/2,[2]; 1 mg/kg,2.16 h
same,% remaining after a 60-min incubation,human liver microsomes [3],105%
same,t1/2,human liver microsomes [3]; NADPH,> 1 h
same,Metabolism in HLM incubations,"human liver microsomes [4]; 1 μM, human liver microsomes",very little metabolism
same,Disappearance %,human liver microsomes [4]; [13],0 (−18) %
same,Disappearance % Δ,human liver microsomes [4]; [13],0%
same,Measured Conc.,"human liver microsomes [4]; irreversible incubation condition, maximum metabolism, NADPH/No Inhibitor, 1 μM",0.733 µM
same,Measured Conc.,"human liver microsomes [4]; irreversible incubation condition, negative control, No NADPH/No Inhibitor, 1 μM",0.622 µM
same,Disappearance %,human liver microsomes [4]; [14],0%
same,Disappearance % Δ,human liver microsomes [4]; [14],0%
same,Measured Conc.,"human liver microsomes [4]; reversible incubation condition, maximum metabolism, NADPH/No Inhibitor, 1 μM",0.655 µM
same,Disappearance %,"human liver microsomes [4]; reversible incubation condition, negative control, No NADPH/No Inhibitor",0%
same,Measured Conc.,"human liver microsomes [4]; reversible incubation condition, negative control, No NADPH/No Inhibitor, 1 μM",0.654 µM
same,CYP? (involvement of CYP2C19),CYP2C19 [5],Unlikely (unlikely for values <5)
same,Disappearance % Δ,CYP2C19 [5],0 (−18) %
same,Disappearance %,CYP2C19 [6],18%
same,Measured Conc.,CYP2C19 [6]; [12],0.537 µM
same,CYP? (involvement of CYP2D6),CYP2D6,Unlikely (unlikely for values <5)
same,Disappearance %,CYP2D6,15%
same,Disappearance % Δ,CYP2D6,0 (−15) %
same,Measured Conc.,CYP2D6; [12],0.555 µM
same,% remaining after a 60-min incubation,rat liver microsomes,90%
same,t1/2,rat liver microsomes; NADPH,> 1 h
same,Unbound (%),[7],8% and 8.20±0.35%
same,CYP? (involvement of CYP2C9),CYP2C9,Unlikely (unlikely for values <5)
same,Disappearance %,CYP2C9,14%
same,Disappearance % Δ,CYP2C9,0 (−14) %
same,Measured Conc.,CYP2C9; [12],0.566 µM
same,Solubility Media,Media solubility,>250 µM
same,%F (absolute oral bioavailability),"[8]; PO 10 mg/kg vs IV 1 mg/kg, plasma",40% and 40.3%
same,tmax,"[8]; PO 10 mg/kg, brain",4 h
same,AUClast,"[8]; PO 10 mg/kg, brain",29.1 ± 1.24 µM·h
same,Cmax,"[8]; PO 10 mg/kg, brain",2450 ± 740 nM
same,t1/2,"[8]; PO 10 mg/kg, plasma",4.65 h
same,tmax,"[8]; PO 10 mg/kg, plasma",2 h
same,AUClast,"[8]; PO 10 mg/kg, plasma",11.2 ± 1.31 µM·h
same,Cmax,"[8]; PO 10 mg/kg, plasma",1660 ± 110 nM
same,Metabolites observed,[9],metabolites M1–M3 and M5 were observed in all of the microsomal assays while M4 was only observed in the dog liver microsomal incubation
same,Solubility pH 7.4,[10],<1 μM
same,Disappearance %,CYP1A2,0 (−23) %
same,Disappearance % Δ,CYP1A2,0%
same,Measured Conc.,"CYP1A2; irreversible incubation condition, 1 μM, 60 min",0.766 µM
same,EC50,[11],1270 nM
same,EC50,"[11]; read-out: EC50, unbound compound",325 nM
same,Unbound (%),mouse plasma,6.6% and 6.63±1.55%
